The text below walks through data of ChEMBL document CHEMBL4145674, “Discovery of 3-Benzyl-1-( trans-4-((5-cyanopyridin-2-yl)amino)cyclohexyl)-1-arylurea Derivatives as Novel and Selective Cyclin-Dependent Kinase 12 (CDK12) Inhibitors” (J Med Chem, 2018).

One data set concerns the target CDK2/Cyclin A2 (Homo sapiens, UniProt P24941). The data set is described as follows: Inhibition of GST-tagged human CDK2/CCNA2 (04 to 103 residues) pre-incubated for 5 mins before addition of histone H1 substrate and [gamma-33P]ATP and measured after 20 mins by radiometric assay. Format: protein-complex assay. The method, boiled down:
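GST-CDK2/CCNA2 at 1.8 mU/well in 25 mM HEPES pH 7.5, 10 mM Mg acetate, 1 mM DTT. Compound and enzyme together 5 min at room temperature before ATP start. Final levels: histone H1 1 μg/well, [γ-33P]ATP 500 nM. Reaction 20 min at room temperature, stopped with 10% TCA. Filter capture, phosphoric acid wash, scintillation counting. IC50 reported.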

The target of another data set is CDK12/Cyclin K (Homo sapiens, UniProt Q9NYV4). The data set is described as follows: Inhibition of N-terminal FLAG-tagged human full-length CDK12 (1 to 1490 residues)/N-terminal His-tagged CycK (1 to 580 residues) expressed in Sf9 cells assessed as reduction in ATP-dependent ULight-4E-BP1 (Thr37/Thr46) substrate peptide phosphorylation pre-incubated for 60 mins by LANCE Ultra assay.

Data set [1] concerns the target Cyclin-dependent kinase 12 (Homo sapiens, UniProt Q9NYV4). The data set can be described thus: Time dependent inhibition of human CDK12 incubated for 0 to 5 hrs using ULight-4E-BP1 (Thr37/Thr46) substrate by LANCE system based assay. A general note: In TR-FRET formats the signal depends on donor and acceptor labels being close together.
Data set [2] can be described thus: Partition coefficient between 1-octanol and aqueous buffer, log D of the compound at pH 7.4 buffer by chromatography. Type of data set: physicochemical. Particulars: 1-octanol/aqueous buffer. The method, boiled down:
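log D as octanol/buffer partition at pH 7.4, determined chromatographically.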

Data set [3] is described as follows: Solubility in aqueous buffer solution at pH 6.8 by UV absorbance spectroscopy. Type of data set: physicochemical. The method, boiled down: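 Compound in DMSO spiked into aqueous buffer pH 6.8 and incubated. Precipitate removed by filtration, dissolved compound quantified by UV absorbance of the filtrate.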
In the next data set the target is CDK9/cyclin T1 (Homo sapiens, UniProt P50750). Type of data set: protein-complex assay.
The nature of data set [4]: Permeability of the compound at 10 umol/L incubated for 3 hrs by LC/MS/MS detection based PAMPA method. Type of data set: ADME. The note with it: read-out: permeability. The method, boiled down: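 PAMPA: donor buffer pH 7.4 holding 10 μmol/L compound; acceptor filter coated with GIT-0 lipid, acceptor sink buffer. 3 h at room temperature. Compound in donor and acceptor wells quantified by LC/MS/MS.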

Another data set is filed under the species Homo sapiens. The data set is described as follows: Selectivity index, ratio of IC50 for inhibition of GST-tagged human CDK2/CCNA2 (04 to 103 residues) to IC50 for inhibition of N-terminal FLAG-tagged human full-length CDK12 (1 to 1490 residues)/N-terminal His-tagged CycK (1 to 580 residues) expressed in Sf9 cells. A digest of the protocol: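 Ratio of two IC50s. CDK2/CCNA2: radiometric assay, 1.8 mU/well enzyme, histone H1 (1 μg/well), 500 nM [γ-33P]ATP, 5 min compound preincubation, 20 min at room temperature, TCA stop, filter-bound counts. In-house CDK12/CycK (30 nM): LANCE TR-FRET, ULight-4E-BP1 peptide 150 nM, ATP 10 μM, HEPES pH 7.5, 60 min preincubation, EDTA/Eu-antibody stop.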

A further data set has as its target CDK7/Cyclin H/MNAT1 (Homo sapiens, UniProt P50613).
The next data set addresses CDK8/Cyclin C (Homo sapiens, UniProt P49336). The data set is described as follows: Inhibition of GST-tagged human CDK8/CycC (04 to 109 residues) using kinase tracer 236 probe incubated for 60 mins by TR-FRET assay. Type of data set: protein-complex assay.

The structures appear in SMILES notation. ≈ marks a conversion by molar mass, not a printed value. Calls of active or inactive are those of the source. The calls are words filed in the database; no cut-off is given here. Some results are limits rather than exact numbers.

The IC50 is the concentration that inhibits the measured activity by half. By chromatographic logD is commonly meant a lipophilicity value derived from retention on a column. A lower chromatographic logD goes with lower lipophilicity. Usually solubility stands for the dissolved amount per volume that the medium holds. Read a high solubility as a readily soluble substance.

Chain of CDK12/Cyclin K (O75909 whole entry, the tested form may be a part): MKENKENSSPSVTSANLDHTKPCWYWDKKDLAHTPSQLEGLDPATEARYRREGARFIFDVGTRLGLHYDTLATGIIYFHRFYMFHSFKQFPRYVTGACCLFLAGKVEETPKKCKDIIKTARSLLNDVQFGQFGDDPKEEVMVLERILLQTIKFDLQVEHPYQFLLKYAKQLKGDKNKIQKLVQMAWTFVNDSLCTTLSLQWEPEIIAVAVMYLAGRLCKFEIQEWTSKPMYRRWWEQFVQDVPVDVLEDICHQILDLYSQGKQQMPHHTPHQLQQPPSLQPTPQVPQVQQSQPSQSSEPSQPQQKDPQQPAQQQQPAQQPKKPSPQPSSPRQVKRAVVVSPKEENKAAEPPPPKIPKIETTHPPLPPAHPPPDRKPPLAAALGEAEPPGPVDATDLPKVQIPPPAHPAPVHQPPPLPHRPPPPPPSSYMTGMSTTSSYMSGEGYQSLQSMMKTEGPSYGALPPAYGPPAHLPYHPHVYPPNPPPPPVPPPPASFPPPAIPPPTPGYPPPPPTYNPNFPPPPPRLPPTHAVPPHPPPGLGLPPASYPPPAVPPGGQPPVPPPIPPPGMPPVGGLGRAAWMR
Chain of CDK12/Cyclin K (Q9NYV4 whole entry, the tested form may be a part): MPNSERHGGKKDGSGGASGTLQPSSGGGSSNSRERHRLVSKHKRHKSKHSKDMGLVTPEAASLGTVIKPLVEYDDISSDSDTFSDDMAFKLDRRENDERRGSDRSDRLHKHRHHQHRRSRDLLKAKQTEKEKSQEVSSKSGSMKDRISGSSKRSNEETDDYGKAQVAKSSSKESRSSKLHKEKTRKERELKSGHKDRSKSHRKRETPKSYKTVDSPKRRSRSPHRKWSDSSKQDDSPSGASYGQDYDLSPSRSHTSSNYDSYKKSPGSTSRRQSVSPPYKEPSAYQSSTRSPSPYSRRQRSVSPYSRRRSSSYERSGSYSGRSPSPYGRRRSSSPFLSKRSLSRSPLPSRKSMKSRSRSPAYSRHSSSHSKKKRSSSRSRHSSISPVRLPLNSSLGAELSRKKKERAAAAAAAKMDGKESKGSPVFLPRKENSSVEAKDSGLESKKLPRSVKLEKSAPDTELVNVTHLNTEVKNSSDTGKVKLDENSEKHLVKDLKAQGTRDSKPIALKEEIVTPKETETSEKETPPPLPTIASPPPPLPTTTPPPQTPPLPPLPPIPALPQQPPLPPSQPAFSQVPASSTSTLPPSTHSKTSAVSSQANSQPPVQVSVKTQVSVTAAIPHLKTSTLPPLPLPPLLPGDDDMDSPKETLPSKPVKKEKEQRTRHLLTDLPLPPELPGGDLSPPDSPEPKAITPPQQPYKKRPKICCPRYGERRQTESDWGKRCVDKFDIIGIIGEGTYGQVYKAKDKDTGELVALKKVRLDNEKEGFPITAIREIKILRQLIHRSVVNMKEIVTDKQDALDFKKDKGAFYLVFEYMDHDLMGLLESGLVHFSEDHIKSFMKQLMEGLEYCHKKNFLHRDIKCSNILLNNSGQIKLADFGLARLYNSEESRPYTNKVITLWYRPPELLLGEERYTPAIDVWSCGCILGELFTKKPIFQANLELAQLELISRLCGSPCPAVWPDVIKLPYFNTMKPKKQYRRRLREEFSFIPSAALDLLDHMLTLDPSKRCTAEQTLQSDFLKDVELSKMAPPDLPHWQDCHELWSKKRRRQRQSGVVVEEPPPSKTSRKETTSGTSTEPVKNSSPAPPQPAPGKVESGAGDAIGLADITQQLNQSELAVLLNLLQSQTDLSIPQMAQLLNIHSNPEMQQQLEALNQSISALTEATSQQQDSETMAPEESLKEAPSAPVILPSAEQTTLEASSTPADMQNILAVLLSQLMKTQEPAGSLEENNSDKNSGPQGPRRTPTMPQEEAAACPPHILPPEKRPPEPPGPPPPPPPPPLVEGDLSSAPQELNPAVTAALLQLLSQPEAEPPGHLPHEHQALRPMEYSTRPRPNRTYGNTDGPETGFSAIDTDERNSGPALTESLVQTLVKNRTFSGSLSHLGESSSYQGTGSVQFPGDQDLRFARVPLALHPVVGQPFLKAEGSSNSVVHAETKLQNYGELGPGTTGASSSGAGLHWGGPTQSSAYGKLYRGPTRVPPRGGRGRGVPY
Chain of CDK9/cyclin T1 (O60563 whole entry): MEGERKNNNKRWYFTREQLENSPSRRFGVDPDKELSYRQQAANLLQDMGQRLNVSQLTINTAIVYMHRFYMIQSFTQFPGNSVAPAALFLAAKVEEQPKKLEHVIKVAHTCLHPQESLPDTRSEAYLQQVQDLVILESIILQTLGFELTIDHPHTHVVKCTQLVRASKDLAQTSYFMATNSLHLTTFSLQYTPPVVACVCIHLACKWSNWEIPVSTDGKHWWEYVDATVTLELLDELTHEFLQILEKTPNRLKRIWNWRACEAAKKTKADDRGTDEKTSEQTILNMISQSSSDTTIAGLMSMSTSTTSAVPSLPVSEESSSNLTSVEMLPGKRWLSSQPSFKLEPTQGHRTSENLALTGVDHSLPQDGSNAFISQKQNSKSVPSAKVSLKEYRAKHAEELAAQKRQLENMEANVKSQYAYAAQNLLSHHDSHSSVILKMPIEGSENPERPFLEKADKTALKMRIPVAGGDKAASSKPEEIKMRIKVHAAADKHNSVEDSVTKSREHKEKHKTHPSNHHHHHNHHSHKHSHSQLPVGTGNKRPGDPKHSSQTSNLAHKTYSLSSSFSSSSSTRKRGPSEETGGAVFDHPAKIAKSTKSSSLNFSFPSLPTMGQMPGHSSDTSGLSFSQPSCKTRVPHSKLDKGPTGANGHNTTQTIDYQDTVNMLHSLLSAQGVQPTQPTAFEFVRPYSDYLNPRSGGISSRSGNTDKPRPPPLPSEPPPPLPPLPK
Chain of CDK9/cyclin T1 (P50750 whole entry): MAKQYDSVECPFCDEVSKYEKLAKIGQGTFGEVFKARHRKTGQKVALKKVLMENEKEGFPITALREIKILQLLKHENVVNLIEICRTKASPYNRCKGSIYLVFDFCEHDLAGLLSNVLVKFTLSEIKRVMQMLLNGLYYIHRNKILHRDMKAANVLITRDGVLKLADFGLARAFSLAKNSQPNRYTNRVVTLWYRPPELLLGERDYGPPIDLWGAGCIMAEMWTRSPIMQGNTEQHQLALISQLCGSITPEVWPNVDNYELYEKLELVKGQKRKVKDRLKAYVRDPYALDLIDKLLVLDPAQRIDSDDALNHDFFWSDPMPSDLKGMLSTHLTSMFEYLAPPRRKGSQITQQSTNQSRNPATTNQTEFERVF
Chain of CDK8/Cyclin C (P49336 whole entry, the tested form may be a part): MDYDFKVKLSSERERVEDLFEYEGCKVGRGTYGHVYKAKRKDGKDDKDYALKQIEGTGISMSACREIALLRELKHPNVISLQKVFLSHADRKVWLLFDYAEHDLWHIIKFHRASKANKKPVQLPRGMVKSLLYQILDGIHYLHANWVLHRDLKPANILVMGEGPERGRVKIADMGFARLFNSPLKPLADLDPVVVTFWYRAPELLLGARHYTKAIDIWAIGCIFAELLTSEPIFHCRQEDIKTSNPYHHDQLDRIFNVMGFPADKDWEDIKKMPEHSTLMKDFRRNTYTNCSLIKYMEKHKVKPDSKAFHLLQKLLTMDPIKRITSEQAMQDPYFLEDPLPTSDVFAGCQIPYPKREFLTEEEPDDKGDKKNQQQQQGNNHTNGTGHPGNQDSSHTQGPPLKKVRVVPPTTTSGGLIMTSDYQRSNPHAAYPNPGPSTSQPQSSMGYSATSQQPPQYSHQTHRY
Chain of CDK8/Cyclin C (P24863 whole entry, further chain, the tested form may be a part): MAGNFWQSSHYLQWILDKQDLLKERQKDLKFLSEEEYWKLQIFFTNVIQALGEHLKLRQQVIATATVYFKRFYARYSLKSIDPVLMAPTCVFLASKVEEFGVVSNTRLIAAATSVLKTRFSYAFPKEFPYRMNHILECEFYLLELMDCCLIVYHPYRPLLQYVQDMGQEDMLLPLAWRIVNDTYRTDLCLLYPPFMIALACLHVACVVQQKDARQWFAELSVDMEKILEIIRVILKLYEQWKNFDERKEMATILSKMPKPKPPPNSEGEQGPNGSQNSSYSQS
Chain of Cyclin-dependent kinase 12 (Q9NYV4 whole entry, looked up): as the sequence (Q9NYV4 whole entry, the tested form may be a part) above
Chain of CDK7/Cyclin H/MNAT1 (P51946 whole entry, the tested form may be a part): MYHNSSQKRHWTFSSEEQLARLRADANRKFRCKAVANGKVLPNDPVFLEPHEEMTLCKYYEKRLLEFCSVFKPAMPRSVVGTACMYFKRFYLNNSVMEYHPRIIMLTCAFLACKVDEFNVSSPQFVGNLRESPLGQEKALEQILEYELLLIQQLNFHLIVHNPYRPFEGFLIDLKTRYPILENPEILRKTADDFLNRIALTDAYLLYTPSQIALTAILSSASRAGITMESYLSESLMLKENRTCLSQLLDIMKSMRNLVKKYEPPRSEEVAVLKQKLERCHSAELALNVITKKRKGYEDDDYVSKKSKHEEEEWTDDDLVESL
Chain of CDK7/Cyclin H/MNAT1 (P50613 whole entry, the tested form may be a part): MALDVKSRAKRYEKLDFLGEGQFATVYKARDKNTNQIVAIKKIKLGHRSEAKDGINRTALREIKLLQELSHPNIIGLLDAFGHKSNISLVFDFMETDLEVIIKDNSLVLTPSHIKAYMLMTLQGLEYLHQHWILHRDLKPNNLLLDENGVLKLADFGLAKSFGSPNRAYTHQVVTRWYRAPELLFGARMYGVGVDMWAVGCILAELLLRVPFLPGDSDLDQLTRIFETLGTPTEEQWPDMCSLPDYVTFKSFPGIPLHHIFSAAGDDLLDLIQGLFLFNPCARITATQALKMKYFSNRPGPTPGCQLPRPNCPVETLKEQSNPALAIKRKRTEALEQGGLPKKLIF
Chain of CDK7/Cyclin H/MNAT1 (P51948 whole entry, further chain, the tested form may be a part): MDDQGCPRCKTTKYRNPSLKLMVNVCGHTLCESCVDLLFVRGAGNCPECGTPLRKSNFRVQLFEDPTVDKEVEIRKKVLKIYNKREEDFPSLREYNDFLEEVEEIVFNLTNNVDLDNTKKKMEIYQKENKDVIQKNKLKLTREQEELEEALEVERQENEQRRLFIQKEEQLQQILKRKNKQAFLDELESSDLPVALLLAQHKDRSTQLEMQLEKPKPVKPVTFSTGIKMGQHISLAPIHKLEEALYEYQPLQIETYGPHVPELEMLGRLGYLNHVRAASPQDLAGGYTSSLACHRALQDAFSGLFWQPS

On to `Cn1cc(-c2ccc(N(C(=O)OCc3ccccc3)[C@H]3CC[C@H](Nc4ccc(C#N)cn4)CC3)cc2)cn1`, for which the results for the IC50 against CDK2/Cyclin A2 and on CDK12/Cyclin K were 2500 nM and 640 nM, respectively.

For `CN(C)C/C=C/C(=O)Nc1ccc(C(=O)N2CCC[C@@H](Nc3ncc(Cl)c(-c4c[nH]c5ccccc45)n3)C2)cc1`, the TDI entry in [1] was “Active”.

Turning to `Cn1cc(-c2ccc(S(=O)(=O)N3CCC(Nc4ccccn4)CC3)cc2)cn1`, the IC50 at CDK2/Cyclin A2 was 1200 nM; at CDK12/Cyclin K, above 30000 nM.

For the compound `Cn1ccc(-c2ccc(N(C(=O)NCc3ccccc3)[C@H]3CC[C@H](Nc4ccc(C#N)cn4)CC3)cc2)cc1=O`, the IC50 is above 100000 nM against CDK2/Cyclin A2, above 30000 nM against CDK9/cyclin T1 and 44 nM at CDK12/Cyclin K. This compound also showed a chromatographic logD in data set [2] of 2.3. The solubility in data set [3] is below 0.08 µg/mL. Moreover, the Papp at 3 h, 10 µM in data set [4] came out at 24.7 ×10⁻⁶ cm/s.

For `N#Cc1ccc(N[C@H]2CC[C@H](N(C(=O)NCc3ccccc3)c3ccc(-c4cccnc4)cc3)CC2)nc1`, the IC50 was above 100000 nM against CDK2/Cyclin A2, above 30000 nM on CDK9/cyclin T1 and 59 nM on CDK12/Cyclin K. Further, the chromatographic logD in [2] is 3. Moreover, in [3], the concentration in solution (solubility) was 0.67 µg/mL (≈ 1.33 µM). Further, the Papp at 3 h, 10 µM in data set [4] is 28 ×10⁻⁶ cm/s.

Take `Cn1cc(-c2ccc(N(C(=O)NCc3ccccc3)[C@H]3CC[C@H](Nc4ccc(C#N)cn4)CC3)cc2)cn1`: the values for the IC50 against CDK2/Cyclin A2, against CDK9/cyclin T1 and at CDK12/Cyclin K were above 100000 nM, above 30000 nM and 63 nM, respectively. The compound also gave a chromatographic logD in data set [2] of 2.8. Moreover, the Ratio IC50 in the data set filed under Homo sapiens is above 800. In data set [3], the solubility is 0.33 µg/mL (≈ 0.653 µM). In addition, in data set [4], the Papp at 3 h, 10 µM was 28.8 ×10⁻⁶ cm/s.

In the case of `Cn1cc(-c2ccc(S(=O)(=O)N3CCC(Nc4ccc(C#N)cn4)CC3)cc2)cn1`, the 50% inhibitory concentration (IC50) against CDK2/Cyclin A2 was 10 nM; against CDK7/Cyclin H/MNAT1 it was above 10000 nM; against CDK8/Cyclin C, above 10000 nM; on CDK9/cyclin T1, above 30000 nM; on CDK12/Cyclin K it was 360 nM.

As for `Cn1cc(-c2ccc(S(=O)(=O)N3CCC(Nc4cccc(C#N)n4)CC3)cc2)cn1`, the IC50 against CDK2/Cyclin A2 was 46000 nM; on CDK12/Cyclin K it was above 30000 nM.

As to `Cn1cc(-c2ccc(N[C@H]3CC[C@H](Nc4ccc(C#N)cn4)CC3)cc2)cn1`, the IC50 against CDK2/Cyclin A2 came out at 9800 nM; at CDK12/Cyclin K, 8600 nM.

`Cn1cc(-c2ccc(CN3CCC(Nc4ccc(C#N)cn4)CC3)cc2)cn1`: at CDK12/Cyclin K, the IC50 was found to be 16000 nM.

Turning to `CC(=O)N(c1ccc(-c2cnn(C)c2)cc1)[C@H]1CC[C@H](Nc2ncc3ccccc3n2)CC1`, the IC50 against CDK2/Cyclin A2 came out at 24 nM; at CDK12/Cyclin K it was 13 nM.

With `COc1ccc(NC2CCN(S(=O)(=O)c3ccc(-c4cnn(C)c4)cc3)CC2)nc1`, the IC50 against CDK2/Cyclin A2 was 21000 nM; at CDK12/Cyclin K, above 30000 nM.

Turning to `CC(=O)N(c1ccc(-c2cnn(C)c2)cc1)[C@H]1CC[C@@H](Nc2ccc(C#N)cn2)CC1`, the IC50 is above 100000 nM at CDK2/Cyclin A2 and above 30000 nM at CDK12/Cyclin K.

`CCNC(=O)N(c1ccc(-c2cnn(C)c2)cc1)[C@H]1CC[C@H](Nc2ccc(C#N)cn2)CC1`: the 50% inhibitory concentration (IC50) on CDK2/Cyclin A2 was 4800 nM; on CDK12/Cyclin K it was 460 nM.

Consider `Cn1cccc(-c2ccc(N(C(=O)NCc3ccccc3)[C@H]3CC[C@H](Nc4ccc(C#N)cn4)CC3)cc2)c1=O`, for which the IC50 on CDK2/Cyclin A2 amounted to 18000 nM; at CDK9/cyclin T1, 15000 nM; on CDK12/Cyclin K, 250 nM. For the same compound, the chromatographic logD in data set [2] stood at 2.7. Moreover, in [3], the concentration in solution (solubility) came to 4.7 µg/mL (≈ 8.82 µM).

Consider `Cn1cc(-c2ccc(S(=O)(=O)N3CCC(Nc4ccc(C#N)cc4)CC3)cc2)cn1`, for which the IC50 at CDK12/Cyclin K is above 30000 nM.

As to `Cn1cc(-c2ccc(S(=O)(=O)N3CCC(Nc4ccc(C(F)(F)F)cn4)CC3)cc2)cn1`, the IC50 against CDK2/Cyclin A2 is 5.8 nM; on CDK12/Cyclin K it was 1800 nM.

As for `Cn1cc(-c2ccc(N(C(=O)NCC3CCCCC3)[C@H]3CC[C@H](Nc4ccc(C#N)cn4)CC3)cc2)cn1`, the IC50 at CDK2/Cyclin A2 is above 100000 nM; at CDK12/Cyclin K, 99 nM.

In the case of `CN(c1ccc(C#N)cn1)C1CCN(S(=O)(=O)c2ccc(-c3cnn(C)c3)cc2)CC1`, the IC50 against CDK2/Cyclin A2 was 68000 nM; at CDK12/Cyclin K, above 30000 nM.

As to `Cn1c(-c2ccc(N(C(=O)NCc3ccccc3)[C@H]3CC[C@H](Nc4ccc(C#N)cn4)CC3)cc2)cccc1=O`, the IC50 at CDK2/Cyclin A2 is 27000 nM; at CDK9/cyclin T1, above 30000 nM; on CDK12/Cyclin K it was 310 nM. Also, the chromatographic logD in [2] came to 2.6. In [3], this compound showed a solubility below 0.09 µg/mL.

For the compound `N#Cc1ccc(N[C@H]2CC[C@H](N(C(=O)NCc3ccccc3)c3ccccc3)CC2)nc1`, the IC50 on CDK2/Cyclin A2 is 56000 nM; against CDK9/cyclin T1, above 30000 nM; at CDK12/Cyclin K it was 63 nM. This compound also gave a chromatographic logD in data set [2] of 3.3. The compound also registered a solubility in data set [3] of 4 µg/mL (≈ 9.4 µM).

For `Cn1cc(-c2ccc(N(C(=O)CCc3ccccc3)[C@H]3CC[C@H](Nc4ccc(C#N)cn4)CC3)cc2)cn1`, the results for the IC50 at CDK2/Cyclin A2 and at CDK12/Cyclin K were 2900 nM and 160 nM, respectively.

For the compound `Cn1cc(-c2ccc(C(=O)N3CCC(Nc4ccc(C#N)cn4)CC3)cc2)cn1`, at CDK12/Cyclin K, the IC50 came out at 23000 nM.

`CC(=O)N(c1ccc(-c2cnn(C)c2)cc1)[C@H]1CC[C@H](Nc2ccc(C#N)cn2)CC1`: the IC50 against CDK2/Cyclin A2 was found to be 470 nM; on CDK12/Cyclin K, 130 nM.

Consider `Cn1cc(-c2ccc(N([C@H]3CC[C@H](Nc4ccc(C#N)cn4)CC3)S(C)(=O)=O)cc2)cn1`, for which the IC50 against CDK2/Cyclin A2 stood at 31 nM; on CDK12/Cyclin K it was 110 nM.

For the compound `Cn1cc(-c2ccc(S(=O)(=O)N3CCC(Nc4cc(C#N)ccn4)CC3)cc2)cn1`, the IC50 at CDK2/Cyclin A2 was 32 nM; at CDK12/Cyclin K, above 30000 nM.

Turning to `COC(=O)N(c1ccc(-c2cnn(C)c2)cc1)[C@H]1CC[C@H](Nc2ccc(C#N)cn2)CC1`, the IC50 on CDK2/Cyclin A2 is 1600 nM; at CDK12/Cyclin K, 200 nM.
